Experimental data pooled from the literature.
Each line is one published result; the experiments were not run side by side. ≈ marks a conversion by molar mass, not a printed value.

Structure (SMILES)	organism	assay	system	setting	quantity	result
CN[C@H](CC(C)C)C(=O)N[C@H]1C(=O)N[C@@H](CC(N)=O)C(=O)N[C@H]2C(=O)N[C@H]3C(=O)N[C@H](C(=O)N[C@H](C(=O)O)c4cc(O)cc(O)c4-c4cc3ccc4O)[C@H](O)c3ccc(c(Cl)c3)Oc3cc2cc(c3O[C@@H]2O[C@H](CO)[C@@H](O)[C@H](O)[C@H]2O[C@H]2C[C@](C)(N)[C@H](O)[C@H](C)O2)Oc2ccc(cc2Cl)[C@H]1O	Kocuria	microbial growth, broth dilution	–	–	MIC	0.67 µM
O=C(O)c1cn(C2CC2)c2cc(N3CCNCC3)c(F)cc2c1=O	Pseudomonas aeruginosa	microbial growth, broth dilution	–	–	MIC90	1.56 µM (≈ 0.517 µg/mL)
COc1ccc(C=NNC(=O)CSc2nc3c(C)cccc3c(=O)n2-c2ccccc2)cc1OS(C)(=O)=O	Pseudomonas aeruginosa	microbial growth, well diffusion	–	20 µg/mL	inhibition zone	2 mm
Cc1ccc2[nH]nc(-c3nnc(Nc4ccc(F)cc4Cl)s3)c2c1	Pseudomonas aeruginosa	microbial growth	ATCC27853	–	MIC	96.1 µg/mL
CCCS(=O)(=O)Oc1ccc(C=NNC(=O)CSc2nc3c(C)cccc3c(=O)n2-c2ccccc2)cc1OC	Pseudomonas aeruginosa	microbial growth, well diffusion	–	20 µg/mL	inhibition zone	2 mm
CNC(C)C1CCC(N)C(OC2C(N)CC(N)C(OC3OCC(C)(O)C(NC)C3O)C2O)O1 (stereo not shown)	Pseudomonas aeruginosa	microbial killing, broth dilution	ATCC27853	24 h	MBC	8000 µM (≈ 3820 µg/mL)
CC(=O)c1sc(N/N=C/c2c(-c3ccccc3)nc3ncccn23)nc1C	Pseudomonas aeruginosa	microbial growth, well diffusion	ATCC27853	100 µg/mL	inhibition zone	14 mm
CO[C@H]1/C=C/O[C@@]2(C)Oc3c(C)c(O)c4c(c3C2=O)C2=NC3(CCN(CC(C)C)CC3)NC2=C(NC(=O)/C(C)=C\C=C\[C@H](C)[C@H](O)[C@@H](C)[C@@H](O)[C@@H](C)[C@H](OC(C)=O)[C@@H]1C)C4=O	Mycobacteroides abscessus	microbial growth, agar dilution	ATCC19977	–	MIC	11.2 µM
CCOC(=O)/C=C1/SC(N/N=C/c2c(-c3ccc(F)cc3)nc3ncccn23)=NC1=O	Pseudomonas aeruginosa	microbial growth, well diffusion	ATCC27853	100 µg/mL	inhibition zone	11 mm
CC1(C)S[C@@H]2[C@H](NC(=O)[C@H](N)c3ccccc3)C(=O)N2[C@H]1C(=O)O	Kocuria	microbial growth, broth dilution	–	–	MIC	1.34 µM
